Measured values published in ChEMBL document CHEMBL1125607, “Novel gonadotropin-releasing hormone antagonists: peptides incorporating modified N omega-cyanoguanidino moieties” (J Med Chem, 1991).
Values after ≈ are worked out from the molar mass of the structure shown. Active and inactive are the calls of the source. The rule behind the calls is not given here. Where a SMILES comes first, the peptide text is derived from it. [ ]: non-standard residue; d: D form. The star is where a group is joined. Triazol3yl(1,2,4-5-NH2) = Nc1nc(*)n[nH]1; dPhe(4-Cl) = N[C@H](Cc1ccc(Cl)cc1)C(=O)O; d2Nal = N[C@H](Cc1ccc2ccccc2c1)C(=O)O; Lys(iPr) = CC(C)NCCCC[C@H](N)C(=O)O; d3Pal = N[C@H](Cc1cccnc1)C(=O)O; Nicotinoyl = O=C(c1cccnc1)*

Experiments:
[1] = molecular target: T1, Gonadotropin-releasing hormone receptor (Rattus norvegicus, UniProt P30969); test: In vitro binding affinity of Gonadotropin-releasing hormone antagonist was measured in rat pituitary cell membranes; parameters: species or system Pituitary gland cell, Membrane
T1 sequence (P30969 whole entry): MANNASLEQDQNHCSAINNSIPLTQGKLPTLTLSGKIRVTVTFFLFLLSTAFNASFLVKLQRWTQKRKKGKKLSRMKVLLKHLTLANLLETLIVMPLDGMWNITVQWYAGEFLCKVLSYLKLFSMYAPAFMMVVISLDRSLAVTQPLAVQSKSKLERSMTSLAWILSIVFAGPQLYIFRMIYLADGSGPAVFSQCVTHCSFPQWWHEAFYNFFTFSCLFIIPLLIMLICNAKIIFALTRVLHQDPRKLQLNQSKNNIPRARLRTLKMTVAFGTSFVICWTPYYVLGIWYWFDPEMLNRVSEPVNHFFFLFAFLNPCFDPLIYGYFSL
Summary of the method: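 Displacement binding on pituitary cell membranes with [DAla6,NMe-Leu7,Pro9-NHEt]GnRH as standard; analogue KD values calculated from potencies relative to that standard derived from displacement data.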

[2] = test system: Rattus norvegicus; test: Potency (2.5 mg/rat) using anti-ovulatory assay, expressed as rat ovulating/total number of treated rats measured after sc administration; 2/8; assay type: functional, organism-based
[3] = molecular target: Gonadotropin-releasing hormone receptor (Rattus norvegicus) (UniProt P30969); test: Antagonist potency at GnRH receptor relative to a standard ([Ac-delta3Pro, DFpa2, DTrp3,6]GnRH).
[4] = test system: Rattus norvegicus; test: Potency (1 mg/rat) using anti-ovulatory assay, expressed as rat ovulating/total number of treated rats measured after sc administration; 5/5; assay type: functional, organism-based
[5] = organism: Rattus norvegicus; test: In vitro histamine release by rat mast cells.; conditions: read-out: ED50 (the source's name)
[6] = test system: Rattus norvegicus; test: Potency (2 mg/rat) using anti-ovulatory assay, expressed as rat ovulating/total number of treated rats measured after sc administration; 1/10; assay type: functional, organism-based
[7] = test system: Rattus norvegicus; test: Potency (1 mg/rat) using anti-ovulatory assay, expressed as rat ovulating/total number of treated rats measured after sc administration; 1/17; assay type: functional, organism-based
[8] = test system: Rattus norvegicus; test: Potency (0.5 mg/rat) using anti-ovulatory assay, expressed as rat ovulating/total number of treated rats measured after sc administration; 8/18; assay type: functional, organism-based
[9] = test system: Rattus norvegicus; test: Potency (5 mg/rat) using anti-ovulatory assay, expressed as rat ovulating/total number of treated rats measured after sc administration; 14/20; assay type: functional, organism-based
[10] = test system: Rattus norvegicus; test: Potency (2 mg/rat) using anti-ovulatory assay, expressed as rat ovulating/total number of treated rats measured after sc administration; 2/10; assay type: functional, organism-based
[11] = test system: Rattus norvegicus; test: Potency (2.5 mg/rat) using anti-ovulatory assay, expressed as rat ovulating/total number of treated rats measured after sc administration; 0/7; assay type: functional, organism-based
[12] = test system: Rattus norvegicus; test: Potency (1.0 mg/rat) using anti-ovulatory assay, expressed as rat ovulating/total number of treated rats measured after sc administration; 5/5; assay type: functional, organism-based
[13] = test system: Rattus norvegicus; test: Potency (1 mg/rat) using anti-ovulatory assay, expressed as rat ovulating/total number of treated rats measured after sc administration; 2/8; assay type: functional, organism-based
[14] = test system: Rattus norvegicus; test: Potency (0.5 mg/rat) using anti-ovulatory assay, expressed as rat ovulating/total number of treated rats measured after sc administration; 6/6; assay type: functional, organism-based

SMILES	Kd [1]	Relative potency [3]	EC50 [5]	also measured
CCCCNC(=NC#N)NCCCC[C@@H](NC(=O)[C@H](Cc1ccc(O)cc1)NC(=O)[C@H](CO)NC(=O)[C@@H](Cc1cccnc1)NC(=O)[C@H](Cc1cnc[nH]1)NC(=O)[C@@H]1CCC(=O)N1)C(=O)N[C@@H](CC(C)C)C(=O)N[C@@H](CCCNC(=N)N)C(=O)N1CCC[C@H]1C(=O)N[C@H](C)C(N)=O	1.7 nM	–	–	–
CC(C)C[C@H](NC(=O)[C@@H](CCCNC(=N)N)NC(=O)[C@H](Cc1ccc(O)cc1)NC(=O)[C@H](CO)NC(=O)[C@@H](CCCCNc1nnc(N)[nH]1)NC(=O)[C@H](Cc1cnc[nH]1)NC(=O)[C@@H]1CCC(=O)N1)C(=O)N[C@@H](CCCCNC(C)C)C(=O)N1CCC[C@H]1C(=O)N[C@H](C)C(N)=O	0.27 nM	–	–	–
CCCCCC/N=C(\NC#N)NCCCC[C@H](NC(=O)[C@H](CO)NC(=O)[C@H](Cc1c[nH]c2ccccc12)NC(=O)[C@H](Cc1c[nH]cn1)NC(=O)[C@@H]1CCC(=O)N1)C(=O)N[C@H](CCCCN/C(=N/CCCCCC)NC#N)C(=O)N[C@@H](CC(C)C)C(=O)N[C@@H](CCCCNC(C)C)C(=O)N1CCC[C@H]1C(=O)N[C@H](C)C(N)=O	3.3 nM	0.14	–	Activity [2]: Weak activity; Activity [4]: inactive
CC(C)C[C@H](NC(=O)[C@@H](Cc1cccnc1)NC(=O)[C@H](Cc1ccc(O)cc1)NC(=O)[C@H](CO)NC(=O)[C@@H](Cc1cccnc1)NC(=O)[C@H](Cc1cnc[nH]1)NC(=O)[C@@H]1CCC(=O)N1)C(=O)N[C@@H](CCCCNC(C)C)C(=O)N1CCC[C@H]1C(=O)N[C@H](C)C(N)=O	0.08 nM	–	–	–
CC(C)C[C@H](NC(=O)[C@@H](CCCNc1n[nH]c(N)n1)NC(=O)[C@H](CCCNc1n[nH]c(N)n1)NC(=O)[C@H](CO)NC(=O)[C@H](Cc1c[nH]c2ccccc12)NC(=O)[C@H](Cc1c[nH]cn1)NC(=O)[C@@H]1CCC(=O)N1)C(=O)N[C@@H](CCCCNC(C)C)C(=O)N1CCC[C@H]1C(=O)N[C@H](C)C(N)=O	0.21 nM	0.2	158 µg/mL (≈ 114 µM)	Activity [6]: Active
CC(C)C[C@H](NC(=O)[C@@H](Cc1ccc(Nc2n[nH]c(N)n2)cc1)NC(=O)[C@H](Cc1ccc(Nc2n[nH]c(N)n2)cc1)NC(=O)[C@H](CO)NC(=O)[C@H](Cc1c[nH]c2ccccc12)NC(=O)[C@H](Cc1c[nH]cn1)NC(=O)[C@@H]1CCC(=O)N1)C(=O)N[C@@H](CCCCNC(C)C)C(=O)N1CCC[C@H]1C(=O)N[C@H](C)C(N)=O	–	1.3	50 µg/mL (≈ 33.8 µM)	Activity [7]: Active; Activity [8]: Weak activity
CC(=O)N[C@H](Cc1ccc2ccccc2c1)C(=O)N[C@H](Cc1ccc(Cl)cc1)C(=O)N[C@H](Cc1cccnc1)C(=O)N[C@@H](CO)C(=O)N[C@@H](CCCCNc1n[nH]c(N)n1)C(=O)N[C@H](CCCCNc1n[nH]c(N)n1)C(=O)N[C@@H](CC(C)C)C(=O)N[C@@H](CCCCNC(C)C)C(=O)N1CCC[C@H]1C(=O)N[C@H](C)C(N)=O (Ac-[d2Nal][dPhe(4-Cl)][d3Pal]SK(Triazol3yl(1,2,4-5-NH2))[dK](Triazol3yl(1,2,4-5-NH2))L[Lys(iPr)]P[dA]-NH2)	0.48 nM	–	–	–
CCCC/N=C(\NC#N)NCCCC[C@H](NC(=O)[C@H](CC(C)C)NC(=O)[C@@H](CCCCNC(=O)c1cccnc1)NC(=O)[C@H](CCCCNC(=O)c1cccnc1)NC(=O)[C@H](CO)NC(=O)[C@H](Cc1c[nH]c2ccccc12)NC(=O)[C@H](Cc1c[nH]cn1)NC(=O)[C@@H]1CCC(=O)N1)C(=O)N1CCC[C@H]1C(=O)N[C@H](C)C(N)=O	0.45 nM	0.3	–	Activity [9]: Weak activity
C/N=C(\NC#N)NCCCC[C@@H](NC(=O)[C@H](CCCCN/C(=N\C)NC#N)NC(=O)[C@H](CO)NC(=O)[C@H](Cc1c[nH]c2ccccc12)NC(=O)[C@H](Cc1c[nH]cn1)NC(=O)[C@@H]1CCC(=O)N1)C(=O)N[C@@H](CC(C)C)C(=O)N[C@@H](CCCCNC(C)C)C(=O)N1CCC[C@H]1C(=O)N[C@H](C)C(N)=O	0.24 nM	–	–	Activity [10]: Active
CC(C)C[C@H](NC(=O)[C@@H](CCCCNC(=NC#N)NC1CCCCC1)NC(=O)[C@H](CCCCNC(=NC#N)NC1CCCCC1)NC(=O)[C@H](CO)NC(=O)[C@H](Cc1c[nH]c2ccccc12)NC(=O)[C@H](Cc1cnc[nH]1)NC(=O)[C@@H]1CCC(=O)N1)C(=O)N[C@@H](CCCCNC(C)C)C(=O)N1CCC[C@H]1C(=O)N[C@H](C)C(N)=O	1.2 nM	–	–	–
CCCC/N=C(\NC#N)NCCCC[C@@H](NC(=O)[C@H](Cc1c[nH]cn1)NC(=O)[C@@H]1CCC(=O)N1)C(=O)N[C@@H](CO)C(=O)N[C@@H](Cc1ccc(O)cc1)C(=O)N[C@H](CCCCN/C(=N/CCCC)NC#N)C(=O)N[C@@H](CC(C)C)C(=O)N[C@@H](CCCCNC(C)C)C(=O)N1CCC[C@H]1C(=O)N[C@H](C)C(N)=O	–	–	50 µg/mL (≈ 34 µM)	–
CCCC/N=C(\NC#N)NCCC[C@@H](NC(=O)[C@H](Cc1c[nH]cn1)NC(=O)[C@@H]1CCC(=O)N1)C(=O)N[C@@H](CO)C(=O)N[C@@H](Cc1ccc(O)cc1)C(=O)N[C@H](Cc1cccnc1)C(=O)N[C@@H](CC(C)C)C(=O)N[C@@H](CCCCNC(C)C)C(=O)N1CCC[C@H]1C(=O)N[C@H](C)C(N)=O	–	1.6	–	Activity [11]: Active; Activity [12]: inactive
CC(C)C[C@H](NC(=O)[C@@H](CCCC/N=C(/NC#N)NC(C)C)NC(=O)[C@H](CCCC/N=C(/NC#N)NC(C)C)NC(=O)[C@H](CO)NC(=O)[C@H](Cc1c[nH]c2ccccc12)NC(=O)[C@H](Cc1c[nH]cn1)NC(=O)[C@@H]1CCC(=O)N1)C(=O)N[C@@H](CCCCNC(C)C)C(=O)N1CCC[C@H]1C(=O)N[C@H](C)C(N)=O	0.32 nM	0.3	–	Activity [13]: Active; Activity [14]: inactive
CC(C)C[C@H](NC(=O)[C@@H](CCCCNC(=NC#N)NCc1ccccn1)NC(=O)[C@H](CCCCNC(=NC#N)NCc1ccccn1)NC(=O)[C@H](CO)NC(=O)[C@H](Cc1c[nH]c2ccccc12)NC(=O)[C@H](Cc1cnc[nH]1)NC(=O)[C@@H]1CCC(=O)N1)C(=O)N[C@@H](CCCCNC(C)C)C(=O)N1CCC[C@H]1C(=O)N[C@H](C)C(N)=O	0.27 nM	–	–	–
CC(C)C[C@H](NC(=O)[C@@H](CCCCNc1n[nH]c(N)n1)NC(=O)[C@H](CCCCNc1n[nH]c(N)n1)NC(=O)[C@H](CO)NC(=O)[C@H](Cc1c[nH]c2ccccc12)NC(=O)[C@H](Cc1c[nH]cn1)NC(=O)[C@@H]1CCC(=O)N1)C(=O)N[C@@H](CCCCNC(C)C)C(=O)N1CCC[C@H]1C(=O)N[C@H](C)C(N)=O	–	0.23	–	Activity [6]: Active
CC(C)C[C@H](NC(=O)[C@@H](CCCN=C(N)N)NC(=O)[C@H](Cc1ccc(O)cc1)NC(=O)[C@H](CO)NC(=O)[C@@H](Cc1cccnc1)NC(=O)[C@H](Cc1c[nH]cn1)NC(=O)[C@@H]1CCC(=O)N1)C(=O)N[C@@H](CCCCNc1n[nH]c(N)n1)C(=O)N1CCC[C@H]1C(=O)N[C@H](C)C(N)=O	–	–	19 µg/mL (≈ 14.5 µM)	–
CC(=O)N[C@H](Cc1ccc2ccccc2c1)C(=O)N[C@H](Cc1ccc(F)cc1)C(=O)N[C@H](Cc1c[nH]c2ccccc12)C(=O)N[C@@H](CO)C(=O)N[C@@H](Cc1ccc(O)cc1)C(=O)N[C@H](CCCN=C(N)N)C(=O)N[C@@H](CC(C)C)C(=O)N[C@@H](CCCN=C(N)N)C(=O)N1CCC[C@H]1C(=O)NCC(N)=O (HELM PEPTIDE1{[ac].[O=C([C@@H](Cc1ccc2ccccc2c1)N[*:1])[*:2]].[O=C([C@@H](Cc1ccc(F)cc1)N[*:1])[*:2]].[dW].S.Y.[dR].L.R.P.G.[am]}$$$$V2.0)	–	–	0.17 µg/mL (≈ 0.118 µM)	–
CC(=O)N[C@H](Cc1ccc2ccccc2c1)C(=O)N[C@H](Cc1ccc(Cl)cc1)C(=O)N[C@H](Cc1cccnc1)C(=O)N[C@@H](CO)C(=O)N[C@@H](CCCCNC(=O)c1cccnc1)C(=O)N[C@H](CCCCNC(=O)c1cccnc1)C(=O)N[C@@H](CC(C)C)C(=O)N[C@@H](CCCCNC(C)C)C(=O)N1CCC[C@H]1C(=O)N[C@H](C)C(N)=O (Ac-[d2Nal][dPhe(4-Cl)][d3Pal]SK(Nicotinoyl)[dK](Nicotinoyl)L[Lys(iPr)]P[dA]-NH2)	–	–	> 300 µg/mL	–
CC(C)C[C@H](NC(=O)[C@@H](CCCCNc1n[nH]c(N)n1)NC(=O)[C@H](Cc1ccc(O)cc1)NC(=O)[C@H](CO)NC(=O)[C@@H](CCCCNc1n[nH]c(N)n1)NC(=O)[C@H](Cc1c[nH]cn1)NC(=O)[C@@H]1CCC(=O)N1)C(=O)N[C@@H](CCCCNC(C)C)C(=O)N1CCC[C@H]1C(=O)N[C@H](C)C(N)=O	–	–	> 150 µg/mL	–
